pIC50: −log10 of the molar value.
Experiments:
HeLa [1] = test: Tested for effect of compound on G2/M cell cycle phase and apoptosis in HeLa cells at a dose of 10E-7 for 24 hr; assay type: functional, Homo sapiens
How it was run: (§1)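 HeLa cells grown in DMEM with 10% heat-inactivated FCS, 2 mM L-glutamine, penicillin and gentamicin at 37 °C, 5% CO2. Exposed to compound at 10^-6 to 10^-8 M for 24, 48 or 72 h, untreated controls run in parallel. (3-5) × 10^5 cells fixed overnight in 70% ethanol at 4 °C, then RNase A plus propidium iodide. Phase fractions measured by flow cytometry, with sub-G1 (hypodiploid) cells counted as apoptotic. Three independent experiments.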

HeLa [2] = test: Tested for effect of compound on Sub-G1 cell cycle phase and apoptosis in HeLa cells at a dose of 10E-6 for 72 hr; assay type: functional, Homo sapiens; how it was run: as §1
HeLa [3] = test: Tested for effect of compound on G0/G1 cell cycle phase and apoptosis in HeLa cells at a dose of 10E-6 for 48 hr; assay type: functional, Homo sapiens
How it was run: (§2)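 HeLa cells were grown in DMEM with 10% heat-inactivated FCS and 2 mM L-glutamine at 37 °C in 5% CO2. They were exposed to 10^-6 to 10^-8 M for 24, 48 or 72 h. Then (3-5)×10^5 cells were fixed overnight in 70% ethanol at 4 °C, PBS-washed, and given 1 mg/mL RNase A plus 20 µg/mL propidium iodide for 1 h at room temperature. DNA content was read by flow cytometry. Sub-G1 (hypodiploid) % counted as apoptotic. Untreated controls were run in parallel. Representative of three independent experiments.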

HeLa [4] = test: Tested for effect of compound on G0/G1 cell cycle phase and apoptosis in HeLa cells at a dose of 10E-8 for 48 hr; assay type: functional, Homo sapiens; how it was run: as §2
HeLa [5] = test: Tested for effect of compound on G0/G1 cell cycle phase and apoptosis in HeLa cells at a dose of 10E-6 for 72 hr; assay type: functional, Homo sapiens; how it was run: as §2
HeLa [6] = test: Tested for effect of compound on G2/M cell cycle phase and apoptosis in HeLa cells at a dose of 10E-7 for 48 hr; assay type: functional, Homo sapiens; how it was run: as §1
HeLa [7] = test: Tested for effect of compound on Sub-G1 cell cycle phase and apoptosis in HeLa cells at a dose of 10E-7 for 24 hr; assay type: functional, Homo sapiens; how it was run: as §1
HeLa [8] = test: Tested for effect of compound on G0/G1 cell cycle phase and apoptosis in HeLa cells at a dose of 10E-8 for 72 hr; assay type: functional, Homo sapiens; how it was run: as §2
HeLa [9] = test: Tested for effect of compound on Sub-G1 cell cycle phase and apoptosis in HeLa cells at a dose of 10E-7 for 48 hr; assay type: functional, Homo sapiens; how it was run: as §1
HeLa [10] = test: Tested for effect of compound on G2/M cell cycle phase and apoptosis in HeLa cells at a dose of 10E-8 for 24 hr; assay type: functional, Homo sapiens; how it was run: as §1
HeLa [11] = test: Tested for effect of compound on G0/G1 cell cycle phase and apoptosis in HeLa cells at a dose of 10E-7 for 24 hr; assay type: functional, Homo sapiens; how it was run: as §2
[12] = Selectivity index is the ratio of IC50 of P-388 cell line to that of HT-29; assay type: functional
HT-29 = test: In vitro cytotoxicity against HT-29 (human colon carcinoma) cell line.; assay type: functional, cell-based; conditions: Homo sapiens, HT-29
HeLa [13] = test: Tested for effect of compound on G0/G1 cell cycle phase and apoptosis in HeLa cells at a dose of 10E-8 for 24 hr; assay type: functional, Homo sapiens; how it was run: as §2
HeLa [14] = test: Tested for effect of compound on S cell cycle phase and apoptosis in HeLa cells at a dose of 10E-7 for 24 hr; assay type: functional, Homo sapiens; how it was run: as §1
HeLa [15] = test: Tested for effect of compound on G2/M cell cycle phase and apoptosis in HeLa cells at a dose of 10E-6 for 24 hr; assay type: functional, Homo sapiens; how it was run: as §2
HeLa [16] = test: Tested for effect of compound on S cell cycle phase and apoptosis in HeLa cells at a dose of 10E-8 for 48 hr; assay type: functional, Homo sapiens; how it was run: as §1
HeLa [17] = test: Tested for effect of compound on Sub-G1 cell cycle phase and apoptosis in HeLa cells at a dose of 10E-8 for 24 hr; assay type: functional, Homo sapiens; how it was run: as §1
P388 = test: Tested in vitro for antineoplastic activity against P-388 (lymphoid neoplasm from DBA/2 mouse) tumor cell line; assay type: functional, cell-based
How it was run: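 P-388 cells seeded at 1 × 10^4 cells/well in MEM–10% FCS containing graded compound concentrations. Incubated 4 days at 37 °C, 10% CO2, 98% humidity. Inhibition scored by inverted microscopy against untreated controls, which were kept in exponential growth. Mean of duplicate wells.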

HeLa [18] = test: Tested for effect of compound on G0/G1 cell cycle phase and apoptosis in HeLa cells at a dose of 10E-7 for 48 hr; assay type: functional, Homo sapiens; how it was run: as §2
HeLa [19] = test: Tested for effect of compound on G2/M cell cycle phase and apoptosis in HeLa cells at a dose of 10E-8 for 72 hr; assay type: functional, Homo sapiens; how it was run: as §1
HeLa [20] = test: Tested for effect of compound on S cell cycle phase and apoptosis in HeLa cells at a dose of 10E-8 for 24 hr; assay type: functional, Homo sapiens; how it was run: as §1
HeLa [21] = test: Tested for effect of compound on G2/M cell cycle phase and apoptosis in HeLa cells at a dose of 10E-6 for 48 hr; assay type: functional, Homo sapiens; how it was run: as §2
SK-MEL-28 = test: Tested in vitro for antineoplastic activity against MEL-28 (human melanoma) tumor cell line; assay type: functional, cell-based
How it was run: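 MEL-28 cells seeded at 2 × 10^4 cells/well in MEM–10% FCS containing graded compound concentrations. Incubated 4 days at 37 °C, 10% CO2, 98% humidity. Stained with crystal violet and inhibition judged against untreated controls, which were kept in exponential growth. Mean of duplicate wells.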

HeLa [22] = test: Tested for effect of compound on Sub-G1 cell cycle phase and apoptosis in HeLa cells at a dose of 10E-8 for 72 hr; assay type: functional, Homo sapiens; how it was run: as §1
HeLa [23] = test: Tested for effect of compound on S cell cycle phase and apoptosis in HeLa cells at a dose of 10E-6 for 24 hr; assay type: functional, Homo sapiens; how it was run: as §1
A549 = test: In vitro cytotoxicity against A-549 (human lung carcinoma) cell line.; assay type: functional, cell-based; conditions: Homo sapiens, A549
HeLa [24] = test: Tested for effect of compound on S cell cycle phase and apoptosis in HeLa cells at a dose of 10E-6 for 48 hr; assay type: functional, Homo sapiens; how it was run: as §1
HeLa [25] = test: Tested for effect of compound on S cell cycle phase and apoptosis in HeLa cells at a dose of 10E-8 for 72 hr; assay type: functional, Homo sapiens; how it was run: as §1
HeLa [26] = test: Tested for effect of compound on G2/M cell cycle phase and apoptosis in HeLa cells at a dose of 10E-7 for 72 hr; assay type: functional, Homo sapiens; how it was run: as §1
HeLa [27] = test: Tested for effect of compound on S cell cycle phase and apoptosis in HeLa cells at a dose of 10E-7 for 72 hr; assay type: functional, Homo sapiens; how it was run: as §1
HeLa [28] = test: Tested for effect of compound on G0/G1 cell cycle phase and apoptosis in HeLa cells at a dose of 10E-6 for 24 hr; assay type: functional, Homo sapiens; how it was run: as §2
HeLa [29] = test: Tested for effect of compound on Sub-G1 cell cycle phase and apoptosis in HeLa cells at a dose of 10E-8 for 48 hr; assay type: functional, Homo sapiens; how it was run: as §1
HeLa [30] = test: Tested for effect of compound on S cell cycle phase and apoptosis in HeLa cells at a dose of 10E-7 for 48 hr; assay type: functional, Homo sapiens; how it was run: as §1
HeLa [31] = test: Tested for effect of compound on Sub-G1 cell cycle phase and apoptosis in HeLa cells at a dose of 10E-6 for 24 hr; assay type: functional, Homo sapiens; how it was run: as §1
HeLa [32] = test: Tested for effect of compound on G2/M cell cycle phase and apoptosis in HeLa cells at a dose of 10E-8 for 48 hr; assay type: functional, Homo sapiens; how it was run: as §1
HeLa [33] = test: Tested for effect of compound on Sub-G1 cell cycle phase and apoptosis in HeLa cells at a dose of 10E-6 for 48 hr; assay type: functional, Homo sapiens; how it was run: as §1
HeLa [34] = test: Tested for effect of compound on S cell cycle phase and apoptosis in HeLa cells at a dose of 10E-6 for 72 hr; assay type: functional, Homo sapiens; how it was run: as §1
HeLa [35] = test: Tested for effect of compound on G2/M cell cycle phase and apoptosis in HeLa cells at a dose of 10E-6 for 72 hr; assay type: functional, Homo sapiens; how it was run: as §1
HeLa [36] = test: Tested for effect of compound on G0/G1 cell cycle phase and apoptosis in HeLa cells at a dose of 10E-7 for 72 hr; assay type: functional, Homo sapiens; how it was run: as §2
HeLa [37] = test: Tested for effect of compound on Sub-G1 cell cycle phase and apoptosis in HeLa cells at a dose of 10E-7 for 72 hr; assay type: functional, Homo sapiens; how it was run: as §1

With COC(=O)[C@@H]1C(C=O)=Cc2cc3c(cc2[C@H]1c1cc(OC)c(OC)c(OC)c1)OCO3 the Activity (HeLa [1]) was 80.1%, the Activity (HeLa [2]) was 58.9% and the Activity (HeLa [3]) was 17%. The Activity (HeLa [4]) was 58.7%, the Activity (HeLa [5]) was 14.1% and the Activity (HeLa [6]) was 68.2%. For the same compound, the Activity (HeLa [7]) was 1.4%, the Activity (HeLa [8]) was 47.4% and the Activity (HeLa [9]) was 10.9%. The Activity (HeLa [10]) was 24.3%, the Activity (HeLa [11]) was 8.1% and the Selectivity index [12] was 19. For the same compound, the pIC50 (HT-29) was 7.92, the Activity (HeLa [13]) was 58.1% and the Activity (HeLa [14]) was 10.4%. The Activity (HeLa [15]) was 96%, the Activity (HeLa [16]) was 10.1% and the Activity (HeLa [17]) was 1.4%. The pIC50 (P388) was 6.64, the Activity (HeLa [18]) was 11.2% and the Activity (HeLa [19]) was 39.3%. For the same compound, the Activity (HeLa [20]) was 16.2%, the Activity (HeLa [21]) was 44.8% and the pIC50 (SK-MEL-28) was 6.64. It also gave an Activity (HeLa [22]) of 3.1%, an Activity (HeLa [23]) of 1.7% and a pIC50 (A549) of 6.92. It also gave an Activity (HeLa [24]) of 9.3%, an Activity (HeLa [25]) of 10.2% and an Activity (HeLa [26]) of 17.5%. The Activity (HeLa [27]) was 17.3%, the Activity (HeLa [28]) was 1.2% and the Activity (HeLa [29]) was 1.5%. It also gave an Activity (HeLa [30]) of 9.7%, an Activity (HeLa [31]) of 1.1% and an Activity (HeLa [32]) of 29.7%. For the same compound, the Activity (HeLa [33]) was 28.9%, the Activity (HeLa [34]) was 17.5% and the Activity (HeLa [35]) was 9.5%. For the same compound, the Activity (HeLa [36]) was 15.1% and the Activity (HeLa [37]) was 50.1%.

From ChEMBL document CHEMBL1148485, “Synthesis and biological evaluation of new selective cytotoxic cyclolignans derived from podophyllotoxin” (J Med Chem, 2004)
